Results filed as inconclusive are left out.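 How the source made its calls, unless noted: active means viability increase at or above a cutoff of the median across tested compounds plus 3 SD (cut at about 8.5% in these data, passing the limit was not always enough); inconclusive means some gains above the cutoff, reason not given; inactive means the rest.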
Tests used:
[1] = S. cerevisiae growth inhibition in permissive medium (OD615), pilot counter-assay for S. cerevisiae lifespan shortening project, permissive growth control (AID 705;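 active means growth inhibition above 25% in both replicates, a cutoff set 3 SD above the mean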); conditions: OD615, 24 h, at 10 µM, hits give high values
In short: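 System: Engineered DeaD yeast | Buffer or medium: SC raffinose/galactose permissive medium | Incubation: Cells pre-grown 4 h, then 24 h compound exposure, 30 °C humidified | Measured by: Absorbance (optical density) at 615 nm | Read-out: Reduction in yeast growth (OD615)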

[2] = S. cerevisiae growth inhibition in restrictive medium, OD615, pilot screen, restrictive growth control, yeast lifespan reduction project (AID 706;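 active means growth inhibition above a set limit, 3 SD over mean compound inhibition, in both replicates, cut at about 43% in these data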;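 further: modified DeaD lifespan yeast strain shifted to restrictive glucose medium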); conditions: OD615, 48 h, at 10 µM, hits give high values
In short: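 Material: modified S. cerevisiae; Medium: glucose-based CSMM-D restrictive medium; Compound dosing: one concentration, 10 µM final, 0.25% DMSO; Incubation: 48 h compound exposure at 30 °C; Measured by: OD615.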

[3] = doxorubicin toxicity protection in MRP-1 cells – H69AR cells, CellTiter-Glo, duplicate, MRP-1 activator project, pilot screen (AID 807); conditions: H69AR viability with doxorubicin, CellTiter-Glo luminescence; at 10 µM; hits give high values;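 further: compound pretreatment 18-22 h then 72 h combined with doxorubicin; 0% = doxorubicin alone and 100% = vehicle without doxorubicin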
[4] = viability of HCT116 without oncogenic beta-catenin – human colon tumor cells, pilot screen (AID 823;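 active means cell viability at or below a set limit in both duplicate runs, the limit being the all-compound median minus 4 SD, cut at about 23% in these data, passing the limit was not always enough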;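 further: 0% = wells killed by 20 µM Hyamine and 100% = untreated DMSO cell wells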); conditions: HCT116 beta-catenin knockout viability, CellTiter-Glo, 60 h; at 10 µM; hits give low values
[5] = viability of PTEN-null HCT116 cells – cell-based, HCT116 clonal line, CellTiter-Glo, pilot screen (AID 824;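 active means viability at or below 27.92% in each of two runs, the all-compound median minus 4 SD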;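 further: 0% = 20 µM Hyamine control and 100% = vehicle cell control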); conditions: HCT116 PTEN-deleted viability, 60 h, at 10 µM, hits give low values
[6] = RAM pathway blockade in budding yeast – dse1pr::URA3 reporter, 5-FOA selection, pilot screen (AID 869;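 active means inhibition over a set limit, the all-compound mean plus 3 SD, in both replicate runs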;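 further: 0% = DMSO wells with no growth and 100% = 10 µM 1-NA-PP1 with full growth; RAM network block rescues cells from 5-FOA so hits raise OD615 growth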); conditions: S. cerevisiae dse1pr::URA3 5-FOA growth, OD615, 2 d; at 10 µM; hits give high values; strain carries analog-sensitive mutant Cbk1 kinase
[7] = RAM signaling pathway blockade in yeast – S. cerevisiae, Pdr1DBD-CYC8 efflux-inhibited sensitized strain, primary screen (AID 1298;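 active means RAM network inhibition above 8.4% in each of two replicates, 3 SD over the compound average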;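 further: 0% = DMSO untreated cells without growth and 100% = 10 µM 1-NA-PP1 full growth; higher means more yeast growth rescued from 5-FOA killing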); conditions: S. cerevisiae cbk1-as DSE1-URA3 strain, 5-FOA growth OD615, 2 d; at 50 µM; hits give high values

COc1cc(C(=O)Nc2cccc(-c3nc4ccccc4o3)c2C)cc(OC)c1OC
inactive: growth inhibition [1] -20.9% | growth inhibition [2] -26.2% | viability increase [3] -2.22% | viability [4] 91.2% | viability [5] 98.7% | inhibition [6] 2.46% | RAM network inhibition [7] 1.35%

Cc1cccc(N2CCN(C(c3cccs3)c3nnnn3C(C)(C)C)CC2)c1C (stereo not drawn)
inactive: growth inhibition [1] -10.2% | growth inhibition [2] -9.96% | viability increase [3] -0.98% | viability [4] 55.5% | viability [5] 56.7% | inhibition [6] 0.97% | RAM network inhibition [7] 5.15%

O=C(CNC(=O)c1ccco1)OCC(=O)c1ccccc1
inactive: growth inhibition [1] -8.55% | growth inhibition [2] 3% | viability increase [3] -1.3% | viability [4] 97.3% | viability [5] 94.3% | inhibition [6] 0.98% | RAM network inhibition [7] 0.92%

Cn1c(NC(=O)c2cc(Cl)ccc2Cl)cc(=O)n(C)c1=O
inactive: growth inhibition [1] 4.47% | growth inhibition [2] 3.21% | viability increase [3] -2.52% | viability [4] 99.9% | viability [5] 94.7% | inhibition [6] 1.17% | RAM network inhibition [7] 1.45%

CC1(C)CC(=O)C(C=NCCN2CCN(C(=O)CC3CCCC3)CC2)=C(O)C1
inactive: growth inhibition [1] -24.8% | growth inhibition [2] -8.86% | viability increase [3] -1.93% | viability [4] 96.9% | viability [5] 95.2% | inhibition [6] 1.25% | RAM network inhibition [7] 7.49%

CCOC(=O)c1cnc2c(C#N)c(C)nn2c1-c1ccccc1
inactive: growth inhibition [1] -5.3% | growth inhibition [2] 0.945% | viability increase [3] -0.99% | viability [4] 94% | viability [5] 92.7% | inhibition [6] 1.69% | RAM network inhibition [7] 3.66%

COc1ccccc1NC(=O)C1C2C=CC3(CN(Cc4cccnc4)C(=O)C13)O2 (stereo not drawn)
inactive: growth inhibition [1] 6% | growth inhibition [2] 4.22% | viability increase [3] 0.16% | viability [4] 98.2% | viability [5] 103% | inhibition [6] -0.25% | RAM network inhibition [7] -0.51%

Cc1cccc(OCCOCCSc2ncccn2)c1
inactive: growth inhibition [1] -8.47% | growth inhibition [2] 8.79% | viability increase [3] -1.63% | viability [4] 97.9% | viability [5] 94.8% | inhibition [6] 0.99% | RAM network inhibition [7] 6.33%

CC(NC(=O)COc1ccccc1)C(c1ccccc1)N1CCN(C)CC1 (stereo not drawn)
inactive: growth inhibition [1] -4.2% | growth inhibition [2] -7.49% | viability increase [3] -3.94% | viability [4] 97% | viability [5] 96.8% | inhibition [6] 1.02% | RAM network inhibition [7] 4.65%

CCOC(=O)c1ccc(NC(=O)C23CCC(C)(C(=O)O2)C3(C)C)cc1 (stereo not drawn)
inactive: growth inhibition [1] 1.15% | growth inhibition [2] 4.45% | viability increase [3] 1.07% | viability [4] 93.5% | viability [5] 101% | inhibition [6] -0.095% | RAM network inhibition [7] 5.33%

CSc1nc2c(c(=O)n1-c1ccc(F)cc1)SCC2
inactive: growth inhibition [1] -9.67% | growth inhibition [2] -24.3% | viability increase [3] -1.07% | viability [4] 102% | viability [5] 93.7% | inhibition [6] 2.19% | RAM network inhibition [7] 4.08%

O=C(Nc1ccc(F)cc1F)N1CCN(c2ncccn2)CC1
inactive: growth inhibition [1] -14.8% | growth inhibition [2] -26.3% | viability increase [3] -0.19% | viability [4] 106% | viability [5] 100% | inhibition [6] 1.76% | RAM network inhibition [7] 3.24%

Fc1ccc(Nc2nc(N3CCOCC3)c3ccccc3n2)cc1
inactive: growth inhibition [1] -3.31% | growth inhibition [2] -13.7% | viability increase [3] -3.18% | viability [4] 93.5% | viability [5] 93.4% | inhibition [6] 0.45% | RAM network inhibition [7] 2.64%

COC(=O)c1ccccc1NC(=O)C1CCCN(c2nnc(-n3cccc3)s2)C1 (stereo not drawn)
inactive: growth inhibition [1] -1.67% | growth inhibition [2] 4.77% | viability increase [3] -2.28% | viability [4] 86.2% | viability [5] 82.2% | inhibition [6] 1.65% | RAM network inhibition [7] 8.61%

O=C(COc1ccc(S(=O)(=O)NC2CCCCC2)cc1)N1CCN(c2ccc(F)cc2)CC1
inactive: growth inhibition [1] -6.21% | growth inhibition [2] -0.445% | viability increase [3] -0.23% | viability [4] 65.5% | viability [5] 67.1% | inhibition [6] -0.725% | RAM network inhibition [7] 3.14%

O=C(Cn1c(=O)sc2ccccc21)Nc1ccccc1C(=O)O
inactive: growth inhibition [1] -3.71% | growth inhibition [2] 0.435% | viability increase [3] 1.36% | viability [4] 102% | viability [5] 96.7% | inhibition [6] 3.53% | RAM network inhibition [7] 2.02%

CC(C)(C)OC(=O)N1CCC(C(N)=O)CC1
inactive: growth inhibition [1] -1.93% | growth inhibition [2] 0.2% | viability increase [3] -0.33% | viability [4] 103% | viability [5] 104% | inhibition [6] 0.535% | RAM network inhibition [7] 0.06%

CCCCNC(=O)CS(=O)Cc1nc(-c2cccc(C)c2)oc1C (stereo not drawn)
inactive: growth inhibition [1] -13.2% | growth inhibition [2] -6.67% | viability increase [3] -2.67% | viability [4] 96.2% | viability [5] 98.1% | inhibition [6] 1.14% | RAM network inhibition [7] 0.26%

O=C1C2CCCN2C(c2ccccc2F)N1c1cccc(Cl)c1 (stereo not drawn)
inactive: growth inhibition [1] 1.87% | growth inhibition [2] 1.65% | viability increase [3] -0.32% | viability [4] 97.8% | viability [5] 102% | inhibition [6] -0.43% | RAM network inhibition [7] 1.7%

CCC(=O)Nc1nnc(-c2ccco2)o1
inactive: growth inhibition [1] -3.92% | growth inhibition [2] -4.75% | viability increase [3] -0.45% | viability [4] 93.8% | viability [5] 102% | inhibition [6] 0.105% | RAM network inhibition [7] 4.9%

Cc1ccc(N(CC(=O)NC2CCC(C)CC2)S(=O)(=O)c2cccnc2)cc1 (stereo not drawn)
inactive: growth inhibition [1] 4.48% | growth inhibition [2] 8.91% | viability increase [3] 0.07% | viability [4] 98.3% | viability [5] 98.1% | inhibition [6] 1.15% | RAM network inhibition [7] -1.86%

Cc1cccc(NC(=O)C2CCN(S(=O)(=O)c3cccc4cccnc34)CC2)n1
inactive: growth inhibition [1] -2.91% | growth inhibition [2] 4.94% | viability increase [3] -3.03% | viability [4] 87.2% | viability [5] 84.7% | inhibition [6] 1.35% | RAM network inhibition [7] 1.44%

O=C(Cn1cc2c(n1)CCCCC2)NCc1ccccc1
inactive: growth inhibition [1] -13.4% | growth inhibition [2] 0.525% | viability increase [3] -0.82% | viability [4] 102% | viability [5] 86.5% | inhibition [6] 1.06% | RAM network inhibition [7] 3.47%

CC(=O)N1CCC(C(=O)Nc2ccccc2)(N(Cc2ccccc2)C(=O)c2cccnc2)CC1
inactive: growth inhibition [1] -2.38% | growth inhibition [2] 4.33% | viability increase [3] -0.15% | viability [4] 95.7% | viability [5] 86.7% | inhibition [6] 1.47% | RAM network inhibition [7] -1.39%

— PubChem BioAssay
